In PubChem BioAssay:
Unmarked numbers belong to inactive results. Inconclusive results are not listed. Active and inactive are the calls of the source.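 Rule for the calls, unless noted: active = growth inhibition above 25% in both replicates, a cutoff set 3 SD above the mean; inconclusive = above 25% in only one replicate; inactive = the rest.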

How the values were obtained:
[1] = OD615 S. cerevisiae growth inhibition, permissive medium, pilot counter-assay, permissive growth control for S. cerevisiae lifespan shortening project (AID 705); conditions: OD615, 24 h, at 10 µM, stronger effect = higher value
Summary of the method: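 System: Engineered DeaD yeast | Buffer or medium: SC raffinose/galactose permissive medium | Doses: 10 µM single dose, 0.25% DMSO | Times: 24 h exposure, 30 °C | Measured by: OD615 turbidity read | Read-out: Yeast growth inhibition indicated by reduced 24 h OD615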

[2] = Restrictive medium S. cerevisiae growth inhibition, OD615, pilot screen of yeast lifespan reduction project, restrictive growth control (AID 706;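 active = growth inhibition above a set limit, 3 SD over mean compound inhibition, in both replicates, cut at about 43% in these data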;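 note: modified DeaD lifespan yeast strain shifted to restrictive glucose medium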); conditions: OD615, 48 h, at 10 µM, stronger effect = higher value
Summary of the method: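 Assay system: engineered S. cerevisiae DeaD strain; Buffer or medium: CSMM-D glucose medium; Dosing: 10 µM compound, 0.25% DMSO; Times: cell pre-growth 4 h, compound exposure 48 h, 30 °C; Detection: absorbance (optical density) measured at 615 nm.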

[3] = viability gain of MRP-1-high H69AR cells under doxorubicin, pilot screen, MRP-1 activator project, CellTiter-Glo, duplicate (AID 807;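 active = viability increase at or above a cutoff of the median across tested compounds plus 3 SD, cut at about 8.5% in these data, passing the limit was not always enough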;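 note: compound pretreatment 18-22 h then 72 h combined with doxorubicin; 0% = doxorubicin alone and 100% = vehicle without doxorubicin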); conditions: H69AR viability with doxorubicin, CellTiter-Glo luminescence; at 10 µM; stronger effect = higher value
[4] = growth suppression of beta-catenin knockout HCT116, pilot screen, human colon tumor cells (AID 823;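 active = cell viability at or below a set limit in both duplicate runs, the limit being the all-compound median minus 4 SD, cut at about 23% in these data, passing the limit was not always enough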;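 note: 0% = wells killed by 20 µM Hyamine and 100% = untreated DMSO cell wells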); conditions: CellTiter-Glo, 60 h, at 10 µM, stronger effect = lower value
[5] = growth suppression of PTEN-deleted HCT116, pilot screen, cell-based, HCT116 clonal line, CellTiter-Glo (AID 824;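 active = viability at or below 27.92% in each of two runs, the all-compound median minus 4 SD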;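 note: 0% = 20 µM Hyamine control and 100% = vehicle cell control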); conditions: 60 h, at 10 µM, stronger effect = lower value
[6] = inhibitors of the yeast RAM network, pilot screen, dse1pr::URA3 reporter, 5-FOA selection (AID 869;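 active = inhibition over a set limit, the all-compound mean plus 3 SD, in both replicate runs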;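 note: 0% = DMSO wells with no growth and 100% = 10 µM 1-NA-PP1 with full growth; RAM network block rescues cells from 5-FOA so hits raise OD615 growth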); conditions: S. cerevisiae dse1pr::URA3 5-FOA growth, OD615, 2 d; at 10 µM; stronger effect = higher value; strain carries analog-sensitive mutant Cbk1 kinase
[7] = RAM signaling pathway blockade in yeast – S. cerevisiae, Pdr1DBD-CYC8 efflux-inhibited sensitized strain, primary screen (AID 1298;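 active = RAM network inhibition above 8.4% in each of two replicates, 3 SD over the compound average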;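 note: 0% = DMSO untreated cells without growth and 100% = 10 µM 1-NA-PP1 full growth; higher means more yeast growth rescued from 5-FOA killing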); conditions: S. cerevisiae cbk1-as DSE1-URA3 strain, 5-FOA growth OD615, 2 d; at 50 µM; stronger effect = higher value

Row | Structure (SMILES) | growth inhibition [1] | growth inhibition [2] | viability increase [3] | viability [4] | viability [5] | inhibition [6] | RAM network inhibition [7]
1 | CCCC1(C(=O)O)NC(c2ccc(OC)cc2O)C2C(=O)N(c3ccc(OC)cc3)C(=O)C21 (configuration not stated) | -7.46% | 1.98% | -0.54% | 95.8% | 91.6% | 1.48% | 2.34%
2 | NC(=O)C1(N2CCCCC2)CCN(S(=O)(=O)c2cc(Cl)ccc2Cl)CC1 | 4.2% | 3.53% | 0.74% | 98.7% | 91.1% | 1.56% | 6.42%
3 | O=C(CCSc1nc(-c2ccc3c(c2)OCO3)cc(C(F)(F)F)n1)NCc1ccco1 | -4.51% | -2.02% | -2.85% | 74.8% | 74.6% | 2.63% | 2.97%
4 | CC(C)Cn1c(CNC(=O)c2ccccc2)nc2ccccc21 | -4.34% | -13.4% | -2.23% | 99.6% | 93.1% | 0.785% | -0.78%
5 | C=CCn1c(=N)c(C(=O)OCC)cc2c(=O)n3cc(C)ccc3nc21 | 1.62% | 0.61% | -1.79% | 87% | 87.4% | 1.7% | 3.98%
6 | CCn1cc(C(=O)Nc2ccc3c(c2)OCCO3)c2cc(OC)c(OC)cc2c1=O | -10% | 2.6% | -6.05% | 101% | 88.6% | 0.915% | -1.36%
7 | O=C(NCCc1ccc(Cl)cc1)C1CC(=O)N(C2CCCCC2)C1 (configuration not stated) | -4.04% | -5.98% | -0.99% | 94.6% | 101% | 1.06% | 0.58%
8 | CN1CCN(C(=O)c2cc3c(s2)-c2ccccc2S(=O)(=O)C3)CC1 | -2.05% | -0.515% | -1.76% | 103% | 98.5% | 1.8% | 0.72%
9 | CC1CCN(S(=O)(=O)c2ccc3c(c2)oc(=O)n3CC(=O)NCc2ccc3c(c2)OCO3)CC1 | -1.64% | -15.8% | 4.02% | 81.4% | 76.7% | 3.27% | 2.06%
10 | Cc1cc(NS(=O)(=O)c2ccccc2)c(C)c(Cl)c1O | -8.22% | -15.3% | -4.31% | 1.97% (active) | 3.14% (active) | 2.38% | 6.4%
11 | CC1CCN(c2ncnc3c2cnn3-c2ccccc2)CC1 | 7.81% | 10.9% | 4.17% | 77.8% | 87.3% | 0.495% | -1.46%
12 | CCOC(=O)N1CCN(C(=O)Cn2ncc3c2-c2ccccc2OC3)CC1 | -14% | -8.46% | -1.16% | 102% | 95.9% | 0.82% | -1.43%
13 | O=C(CC1Sc2ncnn2C1=O)Nc1ccc(Br)cc1 (configuration not stated) | -5.64% | -9.71% | -1.23% | 106% | 100% | 1.93% | 5.71%
14 | O=C(NCCN1CCOCC1)c1ccc(CS(=O)(=O)c2c(Cl)cccc2Cl)o1 | -0.145% | 5.92% | -0.81% | 110% | 105% | 0.74% | 0.87%
15 | CC(=O)N(c1c(C)n(C)n(-c2ccccc2)c1=O)C1(C(=O)NC2CCCC2)CCCCC1 | -1.1% | -19% | -1.56% | 95.1% | 95.8% | 0.27% | -1.24%
16 | COC(=O)CSc1nc2ccccc2o1 | -7.46% | -18.7% | -1.43% | 97.8% | 96.3% | 1.3% | 1.45%
17 | CC(=O)NCCn1c(C)cc2ccccc21 | 2.67% | -0.185% | -0.52% | 95.3% | 105% | 0.97% | 0.86%
18 | Cc1cc(Nc2cccc(C)c2C)n2ncnc2n1 | -5.19% | -1.32% | -0.81% | 95.1% | 94.3% | -0.155% | -1.31%

Row | Structure (SMILES) | growth inhibition [1] | growth inhibition [2] | viability increase [3] | viability [4] | viability [5] | inhibition [6] | RAM network inhibition [7]
19 | COc1ccc(OC)c2c1sc(=NC(=O)C(C)(C)C)n2C | -7.64% | 6.31% | -6.23% | 84.1% | 79.6% | 3.72% | 6.93%
20 | O=C(CC1Oc2ccccc2NC1=O)NC1CC1 (configuration not stated) | -1.45% | -2.85% | 0.91% | 108% | 93.5% | 3.03% | -0.05%
21 | CCc1ccc(NS(=O)(=O)c2cc(OC)ccc2OC)cc1 | -3.06% | -9.52% | -3.77% | 66.6% | 58.3% | 0.68% | 1.9%
22 | COc1cc(O)c(NC(C)=O)c2nonc12 | -5.37% | 5.21% | 0% | 101% | 107% | -0.845% | -1.46%
23 | Cc1cnc(NC(=O)c2ccc(-c3nc4ccccc4s3)o2)s1 | -7.12% | 10.2% | -3.16% | 98.1% | 96.3% | 0.165% | 0.78%
24 | CCCn1c(NCc2ccc(N(C)C)cc2)nc2ccccc21 | -11.6% | -8.42% | -1.82% | 70.8% | 70.9% | 0.405% | 5.4%
25 | O=C(Nc1ccc(S(=O)(=O)N2CCCC2)cc1)C1COc2ccccc2O1 (configuration not stated) | -10.9% | -15.6% | 0.84% | 97.8% | 83% | 1.24% | 5.44%
26 | Cc1csc2nc(CNC(=O)C3CCCCC3)cn12 | -16.4% | -13.2% | -3.04% | 105% | 97.2% | 0.93% | 0.53%
27 | Cc1sc2nc(SCC(=O)NCc3ccco3)n(C)c(=O)c2c1C | -4.25% | -12.5% | -4.96% | 105% | 94.3% | 2.1% | 3.82%
28 | CCCc1ccc(OCC(O)CN2CCN(c3ccccc3)CC2)cc1 (configuration not stated) | 4.55% | 3.57% | -0.47% | 83% | 81.6% | 0.325% | 1.55%
29 | CCn1ncc(C2=NOC(C(=O)Nc3c(C)n(C)n(-c4ccccc4)c3=O)C2)c1C (configuration not stated) | -7.05% | 5.18% | 0.26% | 96.1% | 95.8% | 0.855% | 2.78%
30 | CCSc1nnc(NC(=O)c2cccc(OCc3c(C)noc3C)c2)s1 | 1.08% | 21.9% | 0.55% | 98.2% | 92.6% | 2.79% | 4.07%
31 | COc1ccc(CNC(=O)CCCNS(=O)(=O)c2cccc3nonc23)cc1 | 1.99% | -22.1% | -2.08% | 92.3% | 96.7% | 1.31% | 7.37%
32 | CN(C)c1nc(N)nc(-c2ccco2)n1 | 3.19% | 14.2% | 0.01% | 93.7% | 103% | 0.535% | 0.21%
33 | CCOCCn1c(SCCc2ccccc2)nc2c1c(=O)[nH]c(=O)n2C | -3.39% | 10.7% | -1.92% | 98.8% | 98.9% | 1.69% | 0.11%
34 | COc1ccccc1-c1nnc(SCC(=O)Nc2ccc(Cl)cc2Cl)o1 | -2.08% | 9.34% | 2.61% | 97.4% | 91.1% | 1.71% | 8.66%
35 | CC(=O)Nc1ccc(S(=O)(=O)n2cnc3cc(C)c(C)cc32)cc1 | -7.58% | 1.31% | -0.2% | 99.6% | 92.2% | -0.09% | 1.45%
36 | CN1CCN(CCCNC(=O)c2cn(C)c3ccc(S(=O)(=O)N(C)C)cc3c2=O)CC1 | -0.94% | 2.12% | -0.23% | 103% | 103% | -0.355% | 5.1%
